Holding throughout (type): ADME
The test system of series [1] is Liver microsome. Put plainly: Drug metabolism in Sprague-Dawley rat liver microsomes assessed as formation of 2-mercapto-3-(4-((6-methoxy-1-methyl-1H-benzo[d]imidazol-2-yl)methoxy)phenyl)propanamide at 20 uM after 2 hrs by radio-HPLC/LC-MS/MS analysis in presence of NADPH-generating system and NADPH-generating system/SAM. For orientation: Liver microsomes are a subcellular fraction often used to study metabolism.

Series [2] deals with T1, UDP-glucuronosyltransferase 1A1 (Homo sapiens, UniProt P22309).
T1 sequence (P22309 whole entry): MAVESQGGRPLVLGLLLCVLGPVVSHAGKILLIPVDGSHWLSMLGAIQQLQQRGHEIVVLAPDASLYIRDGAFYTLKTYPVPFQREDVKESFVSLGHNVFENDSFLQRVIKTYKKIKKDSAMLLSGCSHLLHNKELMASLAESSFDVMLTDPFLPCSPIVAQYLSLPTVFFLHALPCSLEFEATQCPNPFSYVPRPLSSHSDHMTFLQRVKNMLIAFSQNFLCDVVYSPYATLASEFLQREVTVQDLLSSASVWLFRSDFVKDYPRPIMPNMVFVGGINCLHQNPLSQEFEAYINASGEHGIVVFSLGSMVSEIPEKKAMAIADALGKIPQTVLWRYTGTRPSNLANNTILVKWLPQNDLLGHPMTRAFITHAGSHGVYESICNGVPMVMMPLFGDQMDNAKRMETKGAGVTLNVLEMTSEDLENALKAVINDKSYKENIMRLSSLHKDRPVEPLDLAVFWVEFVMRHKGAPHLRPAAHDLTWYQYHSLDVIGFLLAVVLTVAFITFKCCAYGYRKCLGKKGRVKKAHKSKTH
Put plainly: Activity of human UGT1A1 expressed in microsomes isolated from baculovirus infected insect cell assessed as enzyme-mediated 2-mercapto-3-(4-((6-methoxy-1-methyl-1H-benzo[d]imidazol-2-yl)methoxy)phenyl)propanoic acid formation at 20 uM after 4 hrs by radio-HPLC/LC-MS/MS analysis in presence of UDPGA. Put shortly:
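Alamethicin (50 μg/mg protein, 15 min on ice) pretreated expressed human UGT microsomes (1 mg/ml protein) from baculovirus-infected insect cells. Incubation with [¹⁴C]rivoglitazone (20 μM) in 100 mM Tris-HCl (pH 7.5) with 10 mM MgCl₂, started by 5 mM UDPGA, 4 h at 37°C with shaking. UGT insect-cell control supersomes were run alongside. Acetonitrile stop, concentrated supernatant analysed by radio-HPLC, LC-MS and LC-MS/MS.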

Series [3] has as its target T2, UDP-glucuronosyltransferase 2B4 (Homo sapiens, UniProt P06133).
T2 sequence (P06133 whole entry): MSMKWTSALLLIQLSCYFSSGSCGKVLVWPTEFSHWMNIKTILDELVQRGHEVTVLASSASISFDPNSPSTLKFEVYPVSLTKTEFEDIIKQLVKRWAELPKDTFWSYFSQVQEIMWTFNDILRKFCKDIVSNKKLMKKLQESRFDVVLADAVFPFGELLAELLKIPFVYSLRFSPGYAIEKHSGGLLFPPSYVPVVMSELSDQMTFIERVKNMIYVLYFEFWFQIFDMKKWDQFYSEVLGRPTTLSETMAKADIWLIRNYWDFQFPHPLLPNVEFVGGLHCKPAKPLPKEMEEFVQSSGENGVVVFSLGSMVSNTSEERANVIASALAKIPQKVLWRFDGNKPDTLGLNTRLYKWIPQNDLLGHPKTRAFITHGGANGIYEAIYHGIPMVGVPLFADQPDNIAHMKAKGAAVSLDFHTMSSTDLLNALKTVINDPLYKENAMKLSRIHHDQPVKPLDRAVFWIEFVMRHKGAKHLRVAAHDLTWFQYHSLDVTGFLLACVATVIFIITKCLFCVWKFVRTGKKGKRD
The experiment in a line: Activity of human UGT2B4 expressed in microsomes isolated from baculovirus infected insect cell assessed as enzyme-mediated (2S,3S,4S,5R,6R)-3,4,5-trihydroxy-6-(5-(4-((6-methoxy-1-methyl-1H-benzo[d]imidazol-2-yl)methoxy)benzyl)-2,4-dioxothiazolidin-3-yl)tetrahydro-2H-pyran-2-carboxylic acid formation at 20 uM after 4 hrs by radio-HPLC/LC-MS/MS analysis in presence of UDPGA.

The target of series [4] is T3, Cytochrome P450 1A2 (Homo sapiens, UniProt P05177).
T3 sequence (P05177 whole entry): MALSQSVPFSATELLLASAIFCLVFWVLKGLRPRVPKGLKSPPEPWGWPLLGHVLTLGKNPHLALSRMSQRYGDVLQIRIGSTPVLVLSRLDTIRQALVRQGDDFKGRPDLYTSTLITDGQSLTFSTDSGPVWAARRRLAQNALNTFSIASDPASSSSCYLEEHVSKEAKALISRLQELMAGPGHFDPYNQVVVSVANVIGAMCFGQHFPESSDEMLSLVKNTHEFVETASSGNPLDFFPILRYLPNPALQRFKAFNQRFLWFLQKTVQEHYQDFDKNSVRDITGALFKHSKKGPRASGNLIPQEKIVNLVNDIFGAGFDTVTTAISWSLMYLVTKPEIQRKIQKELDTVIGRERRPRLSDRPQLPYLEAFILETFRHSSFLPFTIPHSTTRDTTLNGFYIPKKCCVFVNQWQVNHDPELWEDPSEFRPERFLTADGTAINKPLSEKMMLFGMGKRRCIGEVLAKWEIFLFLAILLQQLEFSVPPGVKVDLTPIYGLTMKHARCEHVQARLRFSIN
Put plainly: Activity of human CYP1A2 expressed in microsomes isolated from baculovirus infected insect cell assessed as enzyme-mediated 2-((4-((2,4-dioxothiazolidin-5-yl)methyl)phenoxy)methyl)-1-methyl-1H-benzo[d]imidazol-6-yl hydrogen sulfate formation at 20 uM after 2 hrs by radio-HPLC/LC-MS/MS analysis. Put shortly: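 Baculovirus/insect-cell microsomes expressing single human CYPs, 1 mg/ml protein, with 50 mM potassium phosphate (pH 7.4) or 100 mM Tris-HCl (pH 7.5). NADPH-generating system: 2 mM NADP⁺, 20 mM glucose 6-phosphate, 2 units/ml G6PDH, 10 mM MgCl₂. [¹⁴C]rivoglitazone at 20 μM, 2 h at 37°C with shaking. Control used insect-cell control supersomes. Stopped with acetonitrile; supernatant concentrated under nitrogen; metabolites analysed by radio-HPLC, LC-MS and LC-MS/MS.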

Drug metabolism data for 1 compound are collected here from ChEMBL document CHEMBL3526048, “In vitro metabolism of rivoglitazone, a novel peroxisome proliferator-activated receptor γ agonist, in rat, monkey, and human liver microsomes and freshly isolated hepatocytes” (Drug Metab Dispos, 2011).

For the compound `COc1ccc2nc(COc3ccc(C[14CH]4SC(=O)NC4=O)cc3)n(C)c2c1.Cl` (racemic), the Drug metabolism result in series [1] is on record as “metabolite_detected”; in series [2], “metabolite_not_detected”; in series [3] it was “metabolite_not_detected”; in series [4], “metabolite_not_detected”.
